A short description of experiment [1]: hit retest on RPL19A-GFP reporter strain – cell-based, S. cerevisiae, flow cytometry, cherry picks, mother/daughter gates, confirmation (AID 2270;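 active = GFP response below 50% of the DMSO control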). Conditions: 3 h, at 10 µM, stronger effect = lower value, 100 = same GFP as DMSO wells. Background: In flow cytometry, cells or beads pass a laser one at a time.
Experiment [2] is described as follows: yeast TOR pathway reporter LAP4-GFP change – cell-based, cherry picks, flow cytometry, mother/daughter gates, confirmation (AID 2271;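 active = GFP response above 150% of the DMSO control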;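 note: ratio of sample to DMSO plate mean so 100% equals DMSO level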). The settings on record: S. cerevisiae LAP4-GFP strain, 3 h, at 10 µM, stronger effect = higher value, 100 means same as DMSO control. In short, it runs like this: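 Test system: GFP-fusion yeast strain / Amount: 0.2 OD600 cells / Buffer or medium: SC medium / Dosing: 10 µM single dose / Incubation: compound exposure 3 h at 30 °C, end-over-end rotation / Detection: HT flow cytometry, GFP fluorescence channel / Evaluation: median GFP fluorescence as percent of plate-mean DMSO wells / Control set: DMSO-only negative wells, rapamycin 400 ng/mL positive wells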

Experiment [3] in a line: TOR pathway reporter MEP2-GFP, retest of hits – S. cerevisiae, flow cytometry GFP, cherry picks, confirmation (AID 2272;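 active = GFP response above 150% of the DMSO control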;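 note: ratio of well signal to plate DMSO mean so 100% equals DMSO level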). Conditions: S. cerevisiae MEP2-GFP strain, 3 h, at 10 µM, stronger effect = higher value.
Experiment [4] can be described thus: yeast AGP1-GFP fluorescence change, single-dose – cell-based, flow cytometry, S. cerevisiae, cherry picks, confirmation (AID 2273).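 Note: median GFP channel fluorescence over the whole cell population gate.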 Conditions: S. cerevisiae AGP1-GFP strain, 3 h, at 10 µM.
Experiment [5] can be described thus: TOR pathway CIT2 reporter hit retest – S. cerevisiae, GFP fusion, cherry picks, mother/daughter gates, confirmation (AID 2274). The settings on record: S. cerevisiae CIT2-GFP strain, flow cytometry, 3 h, at 10 µM, stronger effect = higher value.
Where [6] appears, read: measured here: daughter cell gate.
[7] abbreviates: measured here: mother cell gate.
The mark [8] stands for this setting: measured here: daughter cell gate response.
[9] abbreviates: measured here: mother cell gate response.

GFP response vs DMSO, GFP response relative to DMSO and GFP response, % of DMSO data for eight compounds are collected here from PubChem BioAssay.

The source made the active and inactive calls.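 Rule for the calls, unless noted: active = GFP response above 150% of the DMSO level; inconclusive = fewer than 70 events counted for a yeast strain; inactive = the rest.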

Turning to `O=C1C(Cl)=C(N2CCN(Cc3ccccc3)CC2)C(=O)N1Cc1ccccc1`, the GFP response vs DMSO was 97% (inactive) in experiment [1], 98.1% in experiment [1] (setting [6]), 98% in experiment [1] (setting [7]) and 94.7% (inactive) in experiment [3]. Also, the values for the GFP response relative to DMSO in experiment [2], in experiment [2] (setting [8]) and in experiment [2] (setting [9]) were 99.5% (inactive), 101% and 98.4%, respectively. Also, the GFP response, % of DMSO in experiment [4] is 102% (inactive); in experiment [5], 100% (inactive); in experiment [5] (setting [6]), 101%; in experiment [5] (setting [7]), 99.3%.
`Cc1ccc(NN2C(=O)C=C(c3ccc(Cl)cc3)C2=O)cc1`: the GFP response vs DMSO in experiment [1] was 83.9% (inactive); in experiment [1] (setting [6]), 87.1%; in experiment [1] (setting [7]), 74.3%; in experiment [3], 111% (inactive). The GFP response relative to DMSO is 289% (active) in experiment [2], 117% in experiment [2] (setting [8]) and 280% in experiment [2] (setting [9]). Moreover, the GFP response, % of DMSO in experiment [4] is 91.3% (inactive); in experiment [5], 96.9% (inactive); in experiment [5] (setting [6]), 91.7%; in experiment [5] (setting [7]) it was 83.1%.
Regarding `Cc1cccc(N2C(=O)CC(Sc3nc(C)c4c(n3)CCCC4)C2=O)c1` (stereo not drawn), the GFP response vs DMSO in experiment [1] was 96.8% (inactive); in experiment [1] (setting [6]), 95.4%; in experiment [1] (setting [7]), 97.2%; in experiment [3], 102% (inactive). Moreover, the GFP response relative to DMSO in experiment [2] was 94.1% (inactive); in experiment [2] (setting [8]), 94.4%; in experiment [2] (setting [9]), 95.1%. The GFP response, % of DMSO in experiment [4] is 95% (inactive); in experiment [5], 99.7% (inactive); in experiment [5] (setting [6]) it was 99.1%; in experiment [5] (setting [7]), 99.7%.
For the compound `Cc1ccc(C)c(NC(=O)c2ccccc2O)c1`, the GFP response vs DMSO in experiment [1] is 98.5% (inactive); in experiment [1] (setting [6]) it was 97%; in experiment [1] (setting [7]), 97.8%; in experiment [3], 101% (inactive). Also, the values for the GFP response relative to DMSO in experiment [2], in experiment [2] (setting [8]) and in experiment [2] (setting [9]) were 108% (inactive), 99% and 112%, respectively. For the same compound, the GFP response, % of DMSO was 97.3% (inactive) in experiment [4], 93.1% (inactive) in experiment [5], 95.8% in experiment [5] (setting [6]) and 96% in experiment [5] (setting [7]).
`Oc1c(CN2CCN(c3ccccc3)CC2)cc(Br)c2cccnc12`: the GFP response vs DMSO in experiment [1] is 99.6% (inactive); in experiment [1] (setting [6]), 101%; in experiment [1] (setting [7]), 95.9%; in experiment [3], 153% (inactive). For the same compound, the GFP response relative to DMSO in experiment [2] was 220% (active); in experiment [2] (setting [8]), 168%; in experiment [2] (setting [9]), 231%. Also, the GFP response, % of DMSO in experiment [4] was 81.5% (inactive); in experiment [5], 103% (inactive); in experiment [5] (setting [6]), 99.1%; in experiment [5] (setting [7]) it was 93.8%.
`COc1cccc(C(=O)Nc2ccc(C)cc2)c1`: the GFP response vs DMSO in experiment [1] is 100% (inactive); in experiment [1] (setting [6]) it was 99.9%; in experiment [1] (setting [7]), 100%; in experiment [3], 102% (inactive). The values for the GFP response relative to DMSO in experiment [2], in experiment [2] (setting [8]) and in experiment [2] (setting [9]) were 101% (inactive), 99.2% and 101%, respectively. Besides, the GFP response, % of DMSO in experiment [4] was 91.2% (inactive); in experiment [5], 107% (inactive); in experiment [5] (setting [6]), 106%; in experiment [5] (setting [7]) it was 106%.
As to `O=C1C2C3C=CC(CO)(O3)C2C(=O)N1c1ccccc1-c1ccccc1` (stereo not drawn), the GFP response vs DMSO in experiment [1] is 113% (inactive); in experiment [1] (setting [6]), 117%; in experiment [1] (setting [7]) it was 110%; in experiment [3] it was 126% (inactive). Also, the GFP response relative to DMSO in experiment [2] is 135% (inactive); in experiment [2] (setting [8]) it was 128%; in experiment [2] (setting [9]) it was 132%. For the same compound, the GFP response, % of DMSO is 109% (inactive) in experiment [4], 124% (inactive) in experiment [5], 132% in experiment [5] (setting [6]) and 113% in experiment [5] (setting [7]).
Regarding `COc1cccc(/C=N/Nc2nc(-c3cccnc3)nc3ccccc23)c1`, the GFP response vs DMSO in experiment [1] is 94.7% (inactive); in experiment [1] (setting [6]), 93.3%; in experiment [1] (setting [7]) it was 93.5%; in experiment [3], 106% (inactive). Besides, the GFP response relative to DMSO in experiment [2] is 104% (inactive); in experiment [2] (setting [8]), 101%; in experiment [2] (setting [9]), 106%. Moreover, the GFP response, % of DMSO in experiment [4] was 101% (inactive); in experiment [5] it was 103% (inactive); in experiment [5] (setting [6]) it was 103%; in experiment [5] (setting [7]), 100%.
